Columns and labels:
[1] = tested on: West Nile virus; assay: Inhibition of West Nile viral Rluc-Neo-Rep in BHK21 cell line; format: functional, organism-based; settings: BHK-21
Outline: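 BHK-21 cell line stably carrying Rluc-Neo-Rep replicon; inhibition read as suppression of Renilla luciferase signal. Initial screen at 30 µM, 1% DMSO final; EC50 (µM) then determined.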

[2] = tested on: BHK-21; assay: Cytotoxicity against BHK21 cell line by MTT assay; format: functional; settings: Mesocricetus auratus
Outline: (§1)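 MTT cytotoxicity assay run in BHK-21 and Vero cells on compounds giving >50% Rluc inhibition in the primary screens; CC50 reported in µM.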

[3] = Therapeutic index (CC50/EC50) in BHK21 cells; format: cell-based, BHK-21; settings: hamster, read-out: Ratio CC50/EC50
Outline: (§2)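 TI computed as CC50/EC50, using MTT CC50 and replicon EC50 in BHK-21 cells, or MTT CC50 and Rluc-FL-WNV EC50 in Vero cells.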

[4] = tested on: West Nile virus; assay: Inhibition of Rluc-FL-WNV replicon in Vero cells; format: functional, organism-based
Outline: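 Vero cells infected with full-length WNV carrying Renilla luciferase reporter (Rluc-FL-WNV), covering entry, replication and assembly; inhibition read as suppression of luciferase signal. Compounds first screened at 30 µM in 1% DMSO final, then EC50 (µM) determined.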

[5] = tested on: Vero; assay: Cytotoxicity against Vero cells by MTT assay; format: functional; settings: Chlorocebus sabaeus; outline: as §1
[6] = Therapeutic index (CC50/EC50) in Vero cells; format: cell-based; settings: monkey, read-out: Ratio CC50/EC50; outline: as §2
[7] = tested on: BHK-21; assay: Inhibition of West Nile virus VLP replicon in BHK21 cell line; format: functional, cell-based; settings: Mesocricetus auratus
Outline: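 Naive BHK-21 cells infected with virus-like particles, made by expressing WNV structural proteins in cells carrying the Rluc-Neo-Rep replicon, which package replicon RNA. This captures entry and replication but not assembly. Inhibition is read as suppression of Renilla luciferase signal. Compounds were given in 1% DMSO final, and EC50 is in µM.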

Row | Compound | EC50 [1] [µM] | CC50 [2] [µM] | selectivity ratio [3] | EC50 [4] [µM] | CC50 [5] [µM] | selectivity ratio [6] | EC50 [7] [µM]
1 | CC(C)(C)C(=O)N1N=C(C(C)(C)C)CC1c1ccc(Cl)cc1 (stereo not given) | 27 | 60 | 2.2 |  |  |  | 
2 | O=C(Cc1ccc(Cl)cc1)N1N=C(c2ccco2)CC1c1ccc(Br)cc1 (stereo not given) | 20 | > 300 | > 15 |  |  |  | 
3 | CC(C)(C)C1=NN(C(=O)c2ccccc2)C(c2ccc(Cl)cc2)C1 (stereo not given) | 57 | 65 | 1.1 |  |  |  | 
4 | CN1CCN(C(=O)c2cccc3c(NC4CCN(Cc5ccccc5)CC4)c4ccccc4nc23)CC1 | 15 | 300 | 20 | 22 | 80 | 3.6 | 20
5 | CN1CCN(C(=O)c2ccc3nc4ccccc4c(NC4CCN(Cc5ccccc5)CC4)c3c2)CC1 | 28 | 100 | 3.6 | 25 | 80 | 3.2 | 25
6 | CN1CCN(C(=O)c2ccc3c(NCCc4c[nH]c5ccccc45)c4ccccc4nc3c2)CC1 | 13.7 | 150 | 11 | > 30 | 45 | < 1.5 | 10
7 | CCN(CC)C(=O)c1ccc2c(NCCc3c[nH]c4ccccc34)c3ccccc3nc2c1 | 7 | 125 | 18 | 25 | 45 | 1.8 | 7
8 | O=C(c1ccccc1)N1N=C(c2ccccc2)CC1c1ccc(Cl)cc1 (stereo not given) | 20 | 250 | 12.5 |  |  |  | 
9 | O=C(Cc1ccc(Cl)cc1)N1N=C(c2cccs2)CC1c1ccc(Cl)cc1 (stereo not given) | 19 | > 300 | > 16 |  |  |  | 
10 | CCN(CC)C(=O)c1ccc2nc3ccccc3c(NC3CCN(Cc4ccccc4)CC3)c2c1 | 22 | 120 | 5.4 | 20 | 50 | 2.5 | 22
11 | CCN(CC)C(=O)c1ccc2nc3ccccc3c(NCCc3c[nH]c4ccccc34)c2c1 | 25 | 110 | 4.4 | 15 | 75 | 5 | 20
12 | CN1CCN(Cc2ccc3c(c2)Oc2ccccc2C3)CC1 | > 30 | 200 | < 6.7 | > 30 | 90 | < 3 | 28
13 | CN1CCN(C(=O)c2ccc3c(NC4CCN(Cc5ccccc5)CC4)c4ccccc4nc3c2)CC1 | 15.5 | 150 | 9.7 | 30 | 80 | 2.7 | 8
14 | O=C(c1ccccc1)N1N=C(c2cccs2)CC1c1ccc([N+](=O)[O-])cc1 (stereo not given) | 200 | > 300 | > 1.5 |  |  |  | 
15 | CC(C)(C)C(=O)N1N=C(c2cccs2)CC1c1ccc(Cl)cc1 (stereo not given) | 60 | 90 | 1.5 |  |  |  | 
16 | O=C(c1ccccc1)N1N=C(c2cccs2)CC1c1ccc(F)cc1 (stereo not given) | 59 | 100 | 1.7 |  |  |  | 
17 | CCN(CC)C(=O)c1cccc2c(NCCc3c[nH]c4ccccc34)c3ccccc3nc12 | 9.2 | 150 | 16 | 20 | 50 | 2.5 | 9

Row | Compound | EC50 [1] [µM] | CC50 [2] [µM] | selectivity ratio [3] | EC50 [4] [µM] | CC50 [5] [µM] | selectivity ratio [6] | EC50 [7] [µM]
18 | COc1ccc(C2CC(c3cccs3)=NN2C(=O)Cc2ccc(Cl)cc2)cc1 (stereo not given) | 30 | > 300 | > 10 |  |  |  | 
19 | O=C(c1cccc2c(NCCc3c[nH]c4ccccc34)c3ccccc3nc12)N1CCOCC1 | 20 | 250 | 13 | > 30 | 60 | < 2 | 23
20 | CN1CCN(C(=O)c2ccc3nc4ccccc4c(NCCc4c[nH]c5ccccc45)c3c2)CC1 | 28 | 170 | 6.1 | 25 | 65 | 2.6 | 27
21 | CN1CCN(C(=O)c2ccc3nc4ccccc4c(Oc4ccccc4)c3c2)CC1 | 21 | 100 | 4.7 | 20 | 80 | 4 | 20
22 | CCN(CC)C(=O)c1ccc2c(NC3CCN(Cc4ccccc4)CC3)c3ccccc3nc2c1 | 12.5 | 150 | 12 | 20 | 55 | 2.7 | 6
23 | O=C(c1ccc([N+](=O)[O-])cc1)N1N=C(c2cccs2)CC1c1ccc(Cl)cc1 (stereo not given) | 225 | > 300 | > 1.3 |  |  |  | 
24 | O=C(Cc1ccccc1)N1N=C(c2cccs2)CC1c1ccc(Cl)cc1 (stereo not given) | 20 | 65 | 3.3 |  |  |  | 
25 | O=C(c1ccccc1)N1N=C(c2cccs2)CC1c1ccc(Br)cc1 (stereo not given) | 25 | > 300 | > 12 | > 30 |  |  | 
26 | COc1ccc(C2CC(c3cccs3)=NN2C(=O)c2ccccc2)cc1 (stereo not given) | 63 | > 300 | > 4.8 | > 30 |  |  | 
27 | CCN(CC)C(=O)c1cccc2c(NC3CCN(Cc4ccccc4)CC3)c3ccccc3nc12 | 8 | 350 | 44 | 22 | 75 | 3.4 | 20
28 | CN1CCN(C(=O)c2cccc3c(NCCc4c[nH]c5ccccc45)c4ccccc4nc23)CC1 | 10.5 | 150 | 14 | 18 | 50 | 2.8 | 17
29 | O=C(Cc1ccc(Cl)cc1)N1N=C(c2cccs2)CC1c1ccc(Br)cc1 (stereo not given) | 19 | > 300 | > 16 |  |  |  | 
30 | O=C(c1ccccc1)N1N=C(c2ccc(Br)s2)CC1c1ccc(Cl)cc1 (stereo not given) | 17 | > 300 | > 18 |  |  |  | 
31 | CN1CCN(C(=O)c2ccc3c(Oc4ccccc4)c4ccccc4nc3c2)CC1 | 28 | 100 | 3.6 | 28 | 40 | 1.4 | 18
32 | CN1CCN(C(=O)c2cccc3c(Oc4ccccc4)c4ccccc4nc23)CC1 | 20 | 150 | 7.5 | 20 | 50 | 2.5 | 20
33 | O=C(c1cccc2c(Oc3ccccc3)c3ccccc3nc12)N1CCOCC1 | > 30 | 155 | < 5.1 | 22 | 45 | 2 | > 30
34 | O=C(c1cccc2c(NC3CCN(Cc4ccccc4)CC3)c3ccccc3nc12)N1CCOCC1 | 20 | 300 | 15 | > 30 | 90 | < 3 | 20

Reference: ChEMBL document CHEMBL1138199, “Identification of compounds with anti-West Nile Virus activity” (J Med Chem, 2006)
